The list is not random: actives were taken first. Their share in the collection is about 29%.
CYP2C19 inh: inhibitors of human CYP2C19; 96,000 tested, 21% active; P33261; CYP2C19 Supersomes, luciferin-H EGE luminescence, 30 min; inhibition, % at 5 µM;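 active means CYP2C19 inhibition above a set limit at 5 µM in the primary screen, cut at about 50% in these data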;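 further: plate controls were negative control wells for no effect and 2.5 mM tranylcypromine positive control for full effect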
E coli WT exp: blocks growth of wild type E. coli BW25113. OD600 absorbance. growth inhibition, % at 100 µM. 98,000 tested, 0.15% active. AID 710;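 active means growth inhibition above about 50% at one test dose, limit read from the data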;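 further: growth measured after 20 h incubation at 37 °C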
tolC growth inh: growth inhibitors of E. coli BW25113 tolC mutant | OD615 | growth inhibition, % at 10 µM (by protocol) | 65,000 tested, 2.2% active | AID 573;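 active means growth inhibition at or above a cutoff equal to the mean over every tested compound plus 3 SD, cut at about 60% in these data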;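 further: growth measured after 20 h incubation at 37 °C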
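Material: E. coli BW25113 ΔtolC::kan, tolC deletion mutant strain. Measure: percent growth inhibition. Schedule: 37 °C, 20 h exposure. Doses: single-point testing at 10 µM. Signal: A615 absorbance measurement. Buffer or medium: kanamycin-containing LB broth (50 µg/mL).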
CYP2C19 act: increases human CYP2C19 enzyme activity. AID 1025. activation factor at 5 µM. recombinant CYP2C19, luciferin-H EGE luminescence; active compounds read high; 0 = fully inhibited enzyme, 1 = untreated enzyme. 96,000 tested, under 10 active. P33261;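 active means activation factor of at least 2 at 5 µM in the primary screen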;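 further: 0 = wells with 2.5 mM tranylcypromine and 1 = vehicle-only wells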
CYP2C9 act: increases human cytochrome P450 2C9 activity; P11712; recombinant CYP2C9, luciferin-H conversion, luminescence; active compounds read high; factor 1 = untreated enzyme, 0 = blocked; activation factor at 5 µM; 96,000 tested, 1.4% active;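 active means activation factor of 2 or more for CYP2C9 at a 5 µM dose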;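 further: 0 = sulfaphenazole-blocked wells and 1 = vehicle-only wells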
Target sequence (P11712 whole entry, looked up): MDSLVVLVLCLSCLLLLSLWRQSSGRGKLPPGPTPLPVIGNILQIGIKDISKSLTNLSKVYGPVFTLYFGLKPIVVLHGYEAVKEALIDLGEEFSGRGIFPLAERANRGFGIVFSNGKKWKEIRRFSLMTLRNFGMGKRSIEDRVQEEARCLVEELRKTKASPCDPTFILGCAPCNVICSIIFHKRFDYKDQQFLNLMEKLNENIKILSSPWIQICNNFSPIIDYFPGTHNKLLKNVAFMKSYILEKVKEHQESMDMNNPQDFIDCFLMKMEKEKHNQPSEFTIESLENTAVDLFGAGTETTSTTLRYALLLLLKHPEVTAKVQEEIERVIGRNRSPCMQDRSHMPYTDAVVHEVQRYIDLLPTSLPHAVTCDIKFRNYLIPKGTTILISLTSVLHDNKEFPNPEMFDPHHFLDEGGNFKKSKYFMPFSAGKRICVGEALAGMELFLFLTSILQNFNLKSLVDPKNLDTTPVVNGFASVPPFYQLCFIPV
CYP2C9 inhib: inhibitors of human CYP2C9; P11712; CYP2C9 Supersomes, luciferin-H conversion, luminescence; inhibition, % at 5 µM; 96,000 tested, 20% active; AID 777;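 active means blocking of liver enzyme CYP2C9 beyond about 50% at 5 µM, limit read from the data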
Numbers without * were called inactive; / = not tested or not shown.

SMILES	CYP2C19 inh	E coli WT exp	tolC growth inh	CYP2C19 act	CYP2C9 act	CYP2C9 inhib
c1ccc(-c2nc(Sc3ncnc4c3cnn4-c3ccccc3)n[nH]2)cc1	10	0	12	0.9	0.7	32
O=S(=O)(Cc1ccccc1)N1CCN(c2ccccc2)CC1	8	-3	/	0.9	1.3	-33
CS(=O)(=O)N(CC(=O)N1CCN(c2ccccc2)CC1)c1cccc(Br)c1	64*	6	-4	0.4	2.8*	-179
CC(C)OC(=O)CSc1ncnc2c1cnn2Cc1ccccc1	32	-2	27	0.7	0.7	31
Oc1ccc2ccccc2c1/C=N/n1cnnc1	/	-6	7	/	/	/
O=C(CCN1C(=O)c2ccccc2C1=O)NC1=NCCS1	3	-2	-18	1	1.1	-5
COc1ccc(OCC(=O)Nc2ncc3c(n2)CC(C)(C)CC3=O)cc1	-1	0	12	1	1	2
CC(C)(C)SCCNS(=O)(=O)c1ccc(F)cc1	14	9	-7	0.9	0.6	40
O=C(CSc1nnc(-c2cccs2)n1-c1ccccc1)N1CCCc2ccccc21	49	-6	/	0.5	0.1	85*
CN(c1ccccc1C(=O)Nc1ccc(S(=O)(=O)N2CCCCC2)cc1)S(C)(=O)=O	-12	9	100*	1.1	0.8	16
COc1ccc(C2(C)NC(=O)N(CC(=O)NCCC3=CCCCC3)C2=O)cc1OC (stereo unspecified)	1	7	/	1	1	2
O=C(Nc1nccs1)C1CCCN(S(=O)(=O)c2cccc3cccnc23)C1 (stereo unspecified)	45	0	3	0.5	0.9	8
COCCCNC(CC(=O)Nc1ccc(N(C)C)cc1)C(=O)O (stereo unspecified)	/	/	-24	/	/	/
COc1ccc(NC(=O)N(C2CCCCC2)C(C)c2ccco2)c(OC)c1 (stereo unspecified)	20	-17	69*	0.8	0.6	39
COC(=O)COn1c(-n2nc(C)cc2C)nc2ccccc2c1=O	-2	10	/	1	0.8	22
CC(C(=O)O)n1nc2ccccc2n1 (stereo unspecified)	-6	4	-30	1.1	1	-4
COc1cccc(-c2nn(C)c3sc(C(=O)N4CCN(c5ccccn5)CC4)cc23)c1	42	-20	42	0.6	0.2	80*
O=C1CC(NCc2ccccc2F)C(=O)N1c1ccccc1 (stereo unspecified)	72*	6	-22	0.3	0.8	20
CCOC(=O)c1sc(NC(=O)c2ccc(S(=O)(=O)N3CCOCC3)cc2)cc1C	-15	-3	13	1.1	1.1	-10
O=C(CSc1nnnn1-c1cccc2ccccc12)N1CCOCC1	13	1	2	0.9	2.9*	-195
CC(C)c1nc2ccccn2c1NC1CCCCC1	8	-2	/	0.9	1	-4
COc1ccc(C(=O)NNC(=S)NC(=O)c2cc(-c3ccccc3)nc3ccccc23)cc1	8	-5	/	0.9	0.6	42
CCOC(=O)/C(=N\Nc1ccc(Cl)cc1)c1csc(Nc2ccccc2)n1	12	1	/	0.9	0.1	87*
CCc1nnc(NS(=O)(=O)c2ccc(NC(=S)NC(=O)/C=C/c3ccc(C(C)C)cc3)cc2)s1	22	-5	/	0.8	0.2	77*
CC1(c2ccccc2)NC(=S)N2C1NC(=S)N2c1ccccc1 (stereo unspecified)	70*	-3	/	0.3	0.7	33
SMILES	CYP2C19 inh	E coli WT exp	tolC growth inh	CYP2C19 act	CYP2C9 act	CYP2C9 inhib
O=C(Nc1c(Cl)cccc1Cl)c1cc(=O)n(Cc2ccccc2)c(=O)[nH]1	-5	-4	/	1.1	1.1	-11
Cc1nc2c(o1)CCc1ccccc1C2N1CCN(C)CC1 (stereo unspecified)	-7	0	4	1.1	1.2	-17
CC(Oc1ccc(Cl)cc1Cl)C(=O)NC1=NN(c2ccccc2)C(=O)C1 (stereo unspecified)	32	5	/	0.7	0.5	53*
CCc1c(C)nc(N)n2c(SCC(=O)N3CCCC(C)C3)nnc12 (stereo unspecified)	8	-2	-14	0.9	1.2	-20
Cc1ccccc1OCCCN1C(=O)C(=O)c2cccc(C)c21	21	4	100*	0.8	0.9	10
O=C(c1ccc(N2CCOCC2)cc1)c1cccs1	14	9	8	0.9	1	-2
O=c1cnn(-c2ccccc2)c(-c2ccccc2)c1	-2	2	5	1	0.7	31
COc1ccc(C2CC(=O)c3cnc(N4CCN(Cc5ccccc5)CC4)nc3C2)cc1 (stereo unspecified)	80*	-10	30	0.2	0.1	94*
CCOC(=O)/C(C(C)=O)=C1/OC(=O)c2ccccc21	-10	-11	/	1.1	1	-1
CNc1nc(NCCOC23CC4CC(CC(C4)C2)C3)nc(OCC(F)(F)F)n1	46	3	/	0.5	0.8	21
Cc1ccc(-c2[nH]nc3c2C(c2ccc(OC(=O)N4CCOCC4)cc2)C(C#N)=C(N)O3)cc1 (stereo unspecified)	40	8	0	0.6	0.6	36
COc1cccc(OCCn2cc(C(=O)c3ccco3)c3ccccc32)c1	86*	-12	43	0.1	0	98*
O=S(=O)(Nc1ccc(-c2nc3cccnc3s2)cc1)c1ccc(Cl)s1	-4	-4	/	1	0	100*
CSc1cccc(NC(=O)C2CCCN2S(=O)(=O)c2ccc(Br)s2)c1 (stereo unspecified)	98*	-17	/	0	0.3	74*
CC(=O)Nc1cc(-c2nn(C)c(=O)c3ccccc23)ccc1N1CCCCC1	20	1	/	0.8	0.4	57*
CCCCn1c(-c2nn(C)cc2Cl)n[nH]c1=S	52*	5	/	0.5	0.8	21
Cc1cc(C(=O)OCn2nnc3ccccc3c2=O)c(C)n1-c1ccccc1	78*	-16	34	0.2	0.2	84*
COc1ccc(C2C(=O)N(C3CCCCC3)CC(=O)N2C2CCCCC2)cc1 (stereo unspecified)	31	0	/	0.7	0.5	53*
CCOC(=O)C1=C(C)NC(=O)NC1c1ccccc1OCc1c(F)cccc1Cl (stereo unspecified)	21	-3	/	0.8	0.3	70*
Cc1ccccc1-c1nc(CS(=O)CC(=O)NCc2ccccc2)c(C)o1 (stereo unspecified)	78*	-7	10	0.2	0.2	76*
COc1ccc(C)cc1-n1nnnc1SCc1cn2ccsc2n1	87*	0	12	0.1	0.6	40
Cc1cc(NC(=O)CC23CC4CC(C2)CC(CC(=O)Nc2cc(C)on2)(C4)C3)no1	14	-1	7	0.9	0.9	11
O=S(=O)(NCc1cn2ccsc2n1)c1ccc2c(c1)OCCO2	87*	-2	3	0.1	1.6	-64
CC(N=C1NS(=O)(=O)c2ccccc21)C(=O)NCc1ccc2c(c1)OCO2 (stereo unspecified)	58*	7	/	0.4	0.1	86*
Clc1cccc(-c2nnc(SCc3nc4ccccc4[nH]3)n2Cc2ccco2)c1	82*	3	50	0.2	0.1	87*
CCC(=O)Nc1ccc(S(=O)(=O)NCc2ccco2)cc1	18	6	/	0.8	1.1	-6
O=C(Nc1nc2cc(Cl)ccc2s1)C1CCCN(S(=O)(=O)c2cccc3cccnc23)C1 (stereo unspecified)	7	-1	/	0.9	2.1*	-106
CCCCn1c(SCC(=O)N2CCC(C)CC2)nc2ccsc2c1=O	24	-8	/	0.8	0.7	32
Cc1cccc(-n2c(SCc3cc(=O)n4c(C)cccc4n3)nc3[nH]ncc3c2=O)c1	28	3	/	0.7	1	-2
